# Legend:
# Staphylococcus aureus [1] = assay: Antibacterial activity against Staphylococcus aureus ATCC 29213 incubated overnight by broth dilution method; format: functional
# Outline: (§1)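 Strains pre-grown overnight at 37 °C on Mueller Hinton II agar; CLSI broth dilution, inoculum about 7.5 × 10^5 CFU/well. Compounds taken from 1.0 mg/mL stocks in 50 % methanol/H2O, diluted in H2O as 2-fold series. Plates held at 37 °C overnight; MIC read visually as lowest concentration with no growth.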
# Clostridioides difficile [2] = assay: Antibacterial activity against Clostridium difficile 5680 incubated for 46 hrs in anaerobic condition by CLSI-based broth microdilution assay; format: functional
# Clostridioides difficile [3] = assay: Antibacterial activity against Clostridium difficile incubated for 48 hrs by microbroth dilution method; format: functional
# Outline: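 Per CLSI, anaerobic broth microdilution in Brucella broth with hemin, vitamin K and 5% laked horse blood. Isolates pre-grown anaerobically on supplemented Brucella blood agar, 35–37 °C, 44–48 h. Inoculum at 0.5 McFarland, diluted 1:10. 2-fold drug series from DMSO, 16–0.015 µg/mL. Incubated anaerobically at 35–37 °C and read at 46 h. MIC is the lowest concentration inhibiting visible growth.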
# Staphylococcus aureus [4] = assay: Antibacterial activity against Staphylococcus aureus by CLSI-based broth microdilution method; format: functional
# Outline: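 S. aureus ATCC29213 grown overnight at 37 °C on MH II agar. MIC by CLSI broth dilution at about 7.5 × 10^5 CFU/well. Compounds diluted 2-fold in water from 1.0 mg/mL stocks in 50% methanol. Plates incubated overnight at 37 °C. MIC is the lowest concentration with no growth, read by eye.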
# Clostridioides difficile [5] = assay: Antibacterial activity against Clostridium difficile 8260 incubated for 46 hrs in anaerobic condition by CLSI-based broth microdilution assay; format: functional
# [6] = Aqueous solubility of the compound in phosphate buffer at pH 7 after 5 hrs by UHPLC analysis; format: physicochemical
# Outline: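 Solid added to 1.0 mL pH 7 phosphate buffer containing 50 µg/mL caffeine internal standard until saturated. Stirred 5 h at room temperature, passed through a 0.22 µm filter, then run on C18 UHPLC with a water/MeCN + 0.1 % HCOOH gradient. Analyte/IS peak-area ratio was converted to concentration using a linear calibration from MeOH standards at 50–500 µg/mL.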
# Clostridioides difficile [7] = assay: Antibacterial activity against Clostridium difficile 8282 incubated for 46 hrs in anaerobic condition by CLSI-based broth microdilution assay; format: functional
# Bacillus subtilis = assay: Antibacterial activity against Bacillus subtilis DSM3256 incubated overnight by broth dilution method; format: functional; outline: as §1
# Clostridioides difficile [8] = assay: Antibacterial activity against Clostridium difficile ATCC 700057 incubated for 46 hrs in anaerobic condition by CLSI-based broth microdilution assay; format: functional
# Clostridioides difficile [9] = assay: Antibacterial activity against Clostridium difficile under anaerobic condition by CLSI-based broth microdilution assay; format: functional
# Outline: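 Isolates streaked on Brucella agar with hemin, vitamin K and 5% sheep blood, anaerobic 35–37°C, 44–48 h. CLSI broth microdilution in Brucella broth with hemin, vitamin K, 5% laked horse blood. Test agents in DMSO, 2-fold series, 16–0.015 µg/mL. Inoculum from a 0.5 McFarland suspension diluted 1:10. Incubated anaerobically 35–37°C, read at 46 h; MIC = lowest concentration inhibiting visible growth.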
# Clostridioides difficile [10] = assay: Antibacterial activity against Clostridium difficile BAA-1875 incubated for 46 hrs in anaerobic condition by CLSI-based broth microdilution assay; format: functional
# Clostridioides difficile [11] = assay: Antibacterial activity against Clostridium difficile 8290 incubated for 46 hrs in anaerobic condition by CLSI-based broth microdilution assay; format: functional
# Clostridioides difficile [12] = assay: Antibacterial activity against Clostridium difficile 8264 incubated for 46 hrs in anaerobic condition by CLSI-based broth microdilution assay; format: functional
# [13] = tested on: Mycobacterium tuberculosis; assay: Antimycobacterial activity against recombinant Mycobacterium tuberculosis H37Rv expressed in green fluorescence protein by measuring increase in fluorescence after 10 days in presence of middlebrook 7H9/OADC medium by GFP reporter gene assay; format: functional; details: 240 h, time 10 day
# Clostridioides difficile [14] = assay: Antibacterial activity against Clostridium difficile BAA-1805 incubated for 46 hrs in anaerobic condition by CLSI-based broth microdilution assay; format: functional
# Clostridioides difficile [15] = assay: Antibacterial activity against Clostridium difficile ATCC 9689 incubated for 46 hrs in anaerobic condition by CLSI-based broth microdilution assay; format: functional; details: ATCC 9689 = DSM 1296
# Clostridioides difficile [16] = assay: Antibacterial activity against Clostridium difficile ATCC 43255 incubated for 46 hrs in anaerobic condition by CLSI-based broth microdilution assay; format: functional
compound,measurement,setting,value
CCc1c(Cl)c(O)c(Cl)c(O)c1C(=O)O[C@@H]1[C@@H](O)[C@@H](OC)[C@@H](OC/C2=C\C=C\C[C@H](O)/C(C)=C/[C@H](CC)[C@@H](O[C@@H]3OC(C)(C)[C@@H](OC(=O)C(C)C)[C@H](O)[C@@H]3O)/C(C)=C/C(C)=C/C[C@@H]([C@@H](C)O)OC2=O)O[C@H]1C,MIC,Staphylococcus aureus [1],8 µg/mL
same,MIC,Clostridioides difficile [2],0.06 µg/mL
same,MIC,Clostridioides difficile [3],0.25 µg/mL
same,MIC,Staphylococcus aureus [4],2 µg/mL
same,MIC,Clostridioides difficile [5],0.06 µg/mL
same,solubility at 5 h,[6],84 µg/mL
same,MIC,Clostridioides difficile [7],0.03 µg/mL
same,MIC,Bacillus subtilis,8 µg/mL
same,MIC,Clostridioides difficile [8],0.03 µg/mL
same,MIC,Clostridioides difficile [9],0.012 µg/mL
same,MIC,Clostridioides difficile [10],0.03 µg/mL
same,MIC,Clostridioides difficile [11],0.03 µg/mL
same,MIC,Clostridioides difficile [12],0.12 µg/mL
same,MIC90,[13],0.25 µg/mL
same,MIC,Clostridioides difficile [14],0.12 µg/mL
same,MIC,Clostridioides difficile [15],≤ 0.015 µg/mL
same,MIC,Clostridioides difficile [16],0.03 µg/mL

# — ChEMBL document CHEMBL4665898, “Semisynthetic Analogs of the Antibiotic Fidaxomicin-Design, Synthesis, and Biological Evaluation” (ACS Med Chem Lett, 2020)
